Screening data deposited in PubChem by Broad Institute.
Cneo AK release – Cryptococcus neoformans cell lysis inducers, primary screen, AK release luminescence, single concentration; C. neoformans lysis, adenylate kinase release luminescence, 4 h; normalised: neutral wells 0, clomiphene wells 100; lysis activity, % at 15 µM; 360,000 compounds, 0.2% hits;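 active = mean lysis activity across replicates of at least 80%, whatever share of replicates individually reach that level; inactive = mean lysis activity below 80%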
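Material – log-phase Cryptococcus neoformans yeast cells · Input – 5 × 10^6 yeast cells/mL · Medium – fresh YPD growth medium · Doses – single compound concentration per well · Timing – static 4 h at 37 °C with compound, 1 h detection · Detection – adenylate kinase release luminescence · Read-out – signal increase indicating cell lysis · Control set – Clomiphene as positive lysis control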
ERp5 inh – inhibitors of ERp5-driven insulin aggregation, primary screen, biochemical, turbidity, absorbance 650 nm, single point; Protein disulfide-isomerase A6 (Homo sapiens), Q15084; 90 min; inhibition, % at 9.99 µM; 350,000 compounds, 0.05% hits;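 active = mean replicate inhibition above about 25%, with every replicate also reaching it, limit read from the data, passing the limit was not always enough; inconclusive = only one of those two criteria met; inactive = neither criterion met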
Statin myotox sup – suppressors of statin myotoxicity in C2C12 myotubes, primary screen, cell-based, single point, plate reader; C2C12 myotubes + simvastatin, ATP luminescence, 48 h; scaled: DMSO 0, geranylgeraniol control 100; rescue of ATP level, % at 7.49 µM; 330,000 compounds, 0.78% hits;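 active = mean ATP rescue above about 67%, or every replicate alone reaching that limit, limit read from the data, passing the limit was not always enough; inconclusive = no clear call, values can overlap the other calls; inactive = mean under the limit and some replicate under it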;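 note: myotubes were challenged with 10 µM simvastatin during compound exposure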
PDI turbidity – inhibitors of human PDI, primary screen, biochemical, turbidity, single point, plate reader; Protein disulfide-isomerase (Homo sapiens), P07237; PDI insulin aggregation turbidity, A650, 90 min; inhibition, % at 10 µM; 350,000 compounds, 0.052% hits; AID 588391, 2011;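 active = mean inhibition across replicates of 30% or more, whatever share of single replicates reach that level; inconclusive = mean inhibition below 30% while every single replicate reaches 30%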
Target sequence (P07237 whole entry, looked up): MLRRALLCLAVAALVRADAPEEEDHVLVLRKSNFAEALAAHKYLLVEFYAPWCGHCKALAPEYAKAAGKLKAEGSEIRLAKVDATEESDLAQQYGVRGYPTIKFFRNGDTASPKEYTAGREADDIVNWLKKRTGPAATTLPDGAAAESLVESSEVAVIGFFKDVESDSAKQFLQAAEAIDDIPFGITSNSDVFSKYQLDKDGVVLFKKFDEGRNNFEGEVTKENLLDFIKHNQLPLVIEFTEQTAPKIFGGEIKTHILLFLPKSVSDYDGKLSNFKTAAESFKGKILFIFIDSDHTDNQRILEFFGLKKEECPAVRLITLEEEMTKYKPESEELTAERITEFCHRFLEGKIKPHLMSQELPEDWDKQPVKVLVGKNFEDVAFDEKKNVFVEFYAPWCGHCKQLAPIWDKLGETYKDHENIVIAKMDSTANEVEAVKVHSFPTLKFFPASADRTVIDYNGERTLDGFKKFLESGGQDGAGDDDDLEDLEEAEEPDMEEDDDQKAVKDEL
CFTR F508del cor – F508del CFTR correction, initial screen, CFBE line, single point; 350,000 compounds, 0.36% hits; CFBE cells, YFP halide quenching; stimulated with forskolin plus potentiator P3; % fluorescence drop versus neutral controls; activity (quench increase), % at 7.58 µM; AID 720511, 2013;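 active = mean added fluorescence quench of at least 8% versus neutral control, with both replicates also reaching 8%; inconclusive = only one of the mean or replicate conditions met; inactive = mean below 8% and not both replicates reaching 8%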;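 note: cells transiently co-express mutant CFTR-F508del with the halide-sensitive YFP; corrector assay measuring rescue of mutant channel to the surface after 24 h compound exposure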
DENV2 CPE – inhibitors of DENV2 cytopathic effect, primary screen, cell-based, plate reader, single concentration; DENV2-infected cells, cytopathic effect rescue; CPE inhibition, % at 9.99 µM; 350,000 compounds, 1.7% hits; AID 651640, 2012; in the data active = CPE inhibition above about 20%, passing the limit was not always enough; inconclusive = no clear call, values can overlap the other calls; tested in BHK-21 cells
Numbers stand for hits; i = inactive; ? = inconclusive; nt = no result given; ! = a repeat was not active. This is a sample that favours compounds with a hit; in the whole collection about 2.3% have one here.

SMILES	Cneo AK release	ERp5 inh	Statin myotox sup	PDI turbidity	CFTR F508del cor	DENV2 CPE
C[C@H](CO)N1C[C@H](C)[C@@H](CN(C)C(=O)c2ccc3c(c2)OCO3)Oc2cc(C#Cc3ccccc3F)ccc2S1(=O)=O	i	i	i	nt	i	i
O=c1[nH]c(CN2CCN(c3ccc(O)cc3)CC2)nc2scc(-c3ccc(Cl)cc3)c12	nt	i	nt	i	13	i
C[C@H]1[C@H](c2ccccc2)C[C@@H](C(=O)O)C1(C)C	i	i	i	i	i	40
C[C@H](CO)N1C[C@H](C)[C@@H](CN(C)CC2CCCCC2)OCCCC[C@H](C)Oc2ccc(NC(=O)Nc3ccc4c(c3)OCO4)cc2C1=O	i	i	70	nt	i	i
C[C@H]1CCCCO[C@H](CN(C)C(=O)CCCN(C)C)[C@@H](C)CN([C@@H](C)CO)C(=O)c2cc(NS(=O)(=O)c3ccc(F)cc3)ccc2O1	i	i	nt	nt	i	56
O=S1(=O)OCCC(c2ccccc2)N1Cc1ccccc1 (stereo not drawn)	i	i	i	i	i	i
CC(=O)N1[C@H](CO)[C@H](c2ccc(-c3ccccc3)cc2)[C@@H]1CNC(=O)NC(C)C	nt	i	nt	nt	i	i
O=C(Nc1ccccc1)N[C@@H]1CC[C@@H](CCNC(=O)c2ccccc2F)O[C@H]1CO	107	i	i	nt	i	i
CSc1ccccc1NC(=O)c1ccccc1N(Cc1ccccc1)S(C)(=O)=O	i	i	102.3	i	i	i
CN(C)CC(=O)N1CCCCN2[C@@H](CO)[C@@H](c3ccc(/C=C/c4ccccc4)cc3)[C@@H]2C1	i	i	i	nt	i	i
O=c1cc(-c2ccccc2)nc(Sc2ccc([N+](=O)[O-])cc2[N+](=O)[O-])[nH]1	i	i	i	i	i	i
CCCC#Cc1ccc([C@H]2[C@@H](CO)N3CCCCN(Cc4cncnc4)C[C@@H]23)cc1	i	i	nt	nt	i	i
CO[C@H]1CN(C)C(=O)c2cc(NS(C)(=O)=O)ccc2OC[C@@H](C)N(C(=O)CC2CC2)C[C@@H]1C	i	i	i	nt	i	i
CC(=O)N(C)C[C@@H]1Oc2cc(-c3ccccc3C)ccc2S(=O)(=O)N([C@H](C)CO)C[C@H]1C	i	i	i	nt	i	i
COc1ccc2c3c(n(C)c2c1)[C@@H](CO)N(C(=O)CN(C)C)CC31CCN(Cc2cccnc2)CC1	nt	i	nt	nt	i	i
Cc1cccc(S(=O)(=O)N[C@H]2CC[C@@H](CCn3cc(-c4ccccn4)nn3)O[C@H]2CO)c1	i	i	i	nt	i	i
O=C(CC1CC1)N1[C@@H](CO)[C@@H]2c3ccccc3N(S(=O)(=O)c3ccccc3)C[C@@H]21	i	?	i	nt	i	i
C[C@H](CO)N1C[C@H](C)[C@H](CN(C)Cc2ccc(C(F)(F)F)cc2)Oc2c(NC(=O)Nc3cccc4ccccc34)cccc2C1=O	i	i	81	nt	i	i
O=C(C[C@H]1CC[C@@H](NC(=O)C2CC2)[C@@H](CO)O1)Nc1nccs1	i	i	i	nt	i	i
COc1ccc2c3c(n(C)c2c1)[C@H](CO)N(C(C)=O)CC31CN(C(=O)C2CC2)C1	nt	nt	nt	nt	i	66
CCCC(=O)Nc1nc(C)c(-c2csc(Nc3cc(OC)ccc3OC)n2)s1	i	i	i	i	i	i
C[C@@H]1CN([C@H](C)CO)C(=O)Cc2cc(NS(=O)(=O)c3ccc(Cl)cc3)ccc2O[C@H]1CN(C)Cc1ccc(Cl)c(Cl)c1	i	i	90.8	nt	i	i
O=C(Nc1ccncc1)Nc1cc(Cl)ccc1Cl	i	i	i	i	i	i
CO[C@@H]1CC[C@H]2CCN(C)C(=O)C[C@@H](c3ccccc3)CN(C)C(=O)c3cccc(C#N)c3OC[C@@H]1O2	i	i	i	nt	nt	i
CN(C)CCN1CCN(C(c2ccnc3ccccc23)c2nnnn2-c2ccc3c(c2)OCCO3)CC1 (stereo not drawn)	nt	i	nt	nt	i	22
SMILES	Cneo AK release	ERp5 inh	Statin myotox sup	PDI turbidity	CFTR F508del cor	DENV2 CPE
C[C@H](CO)N1C[C@H](C)[C@H](CN(C)Cc2ccc(Cl)c(Cl)c2)Oc2c(NC(=O)Nc3ccccc3)cccc2C1=O	89.7	i	i	nt	i	i
COc1cccc(C(=O)Nc2ccc3c(c2)OC[C@H](C)NC[C@H](C)[C@@H](OC)CN(C)C3=O)c1	nt	i	nt	nt	i	25.3
COc1ccc2c3c(n(C)c2c1)[C@@H](CO)N(C(=O)c1ccccc1)CC31CCN(C(C)=O)CC1	nt	i	nt	nt	i	?
c1ccc(NC2=NCCN2CC2CCC2)cc1	i	i	i	i	i	i
CC(C)C#Cc1ccc2c(c1)O[C@@H](CN(C)C(=O)C1CCC1)[C@H](C)CN([C@@H](C)CO)S2(=O)=O	nt	nt	i	nt	i	nt
CCC(=O)N1C[C@H](C)[C@H](OC)CN(C)C(=O)c2ccc(NC(=O)NC(C)C)cc2OC[C@H]1C	nt	i	nt	nt	i	69.8
CNC(=O)c1ccc(-c2ccc(OC)cc2)s1	i	nt	i	i	nt	nt
Cc1ccnc(NC(=O)CCC(=O)N(CC(=O)NCC2CCCO2)Cc2ccc(F)cc2)c1 (stereo not drawn)	i	nt	91.3	i	nt	nt
CCc1ccc(N2CC(C(=O)Nc3ccccc3F)CC2=O)cc1 (stereo not drawn)	i	nt	i	i	nt	nt
COc1cccc(CN2[C@H](CO)[C@H]3c4ccccc4N(C(=O)c4ccncc4)C[C@H]32)c1	i	i	i	nt	i	i
CN(Cc1cccs1)C(=O)c1ccc(S(=O)(=O)N2CCCCC2)cc1	i	i	nt	i	i	i
O=C(CN1C(=O)c2ccccc2C1=O)Nc1ccccc1C(=O)NC1CCCCCC1	i	i	i	i	nt	nt
O=C(NCC[C@H]1CC[C@H](NC(=O)C2CCCC2)[C@@H](CO)O1)c1ccc(F)cc1	i	i	i	nt	i	29.4
O=C1CCC[C@@H]2Cc3nc4cc5c(cc4cc3[C@@H]3CCN1[C@H]23)OCO5	i	i	79.7	i	i	i
O=S(=O)(NN=Cc1cccc(Cl)c1)c1ccccc1	nt	i	nt	nt	i	28
CO[C@@H](CN(C)C(=O)C1CCOCC1)[C@H](C)CN(C(=O)Nc1ccc(F)cc1)[C@H](C)CO	i	i	i	nt	i	i
CCCOCCOC(=O)c1[nH]c2c(c1C)C(=O)CC(c1cc(OC)ccc1OC)C2 (stereo not drawn)	i	i	i	nt	9.6	i
CCOC(=O)c1ccc(NC(=O)c2nc[nH]c2C(=O)NC2CCN(C(=O)OC(C)(C)C)CC2)cc1	i	i	i	i	i	68
O=C(Nc1ccccc1)N1C[C@H]2[C@@H](c3ccccc31)[C@H](CO)N2Cc1ccccc1	i	i	i	nt	i	56.9
